For data set [1], the target named is T1, Glucose-dependent insulinotropic receptor (Homo sapiens) (UniProt Q8TDV5).
T1 sequence (whole entry): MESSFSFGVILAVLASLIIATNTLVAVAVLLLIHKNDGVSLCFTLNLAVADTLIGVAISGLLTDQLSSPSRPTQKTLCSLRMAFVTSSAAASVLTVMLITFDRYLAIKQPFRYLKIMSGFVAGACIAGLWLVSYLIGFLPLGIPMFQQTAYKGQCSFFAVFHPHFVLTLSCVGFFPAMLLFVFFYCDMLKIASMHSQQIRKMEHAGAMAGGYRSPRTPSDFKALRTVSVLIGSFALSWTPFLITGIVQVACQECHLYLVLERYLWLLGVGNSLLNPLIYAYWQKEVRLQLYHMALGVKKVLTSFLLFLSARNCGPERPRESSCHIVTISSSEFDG
Put plainly: Agonist activity at CREB-LBD and Gal4-DBD fused recombinant human GPR119 expressed in HEK293 cells at 1 uM by firefly luciferase assay relative to AR231453. The following applies: filed as agonist. Type of data set: functional, cell-based. An outline of the steps: (§1)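 HEK293 cells transiently transfected with human GPR119, a Gal4-DBD/CREB-LBD fusion and a Gal4 UAS-driven luciferase reporter, then treated with compound (DMSO vehicle). Firefly luciferase luminescence read. Activation fold = compound/vehicle, expressed as percent of the AR231453 activation fold. EC50 obtained by curve fitting.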

The target in data set [2] is T2, Glucose-dependent insulinotropic receptor (Homo sapiens, UniProt Q8TDV5).
T2 sequence (Q8TDV5 whole entry): T1 sequence (whole entry)
Put plainly: Agonist activity at CREB-LBD and Gal4-DBD fused recombinant human GPR119 expressed in HEK293 cells by firefly luciferase assay. Type of data set: functional, cell-based. An outline of the steps: as §1

In another data set the target is DPP8/9 (Homo sapiens, UniProt Q6V1X1+Q86TI2). Put plainly: Inhibition of recombinant human DPP8/9 expressed in Rosetta cells at 10 uM using Gly-Pro-p-nitroanilide as substrate incubated for 1 hr relative to control. The following applies: probe Gly-Pro-p-nitroanilide.
The next data set relates to Vero. Put plainly: Cytotoxicity against African green monkey Vero cells incubated for 48 hrs by MTT assay. The following applies: Chlorocebus sabaeus.
Data set [3] is described as follows: Metabolic stability in human hepatocytes assessed as parent compound remaining incubated for 30 mins by LC-MS/MS analysis. In kind it is ADME, cell-based, Hepatocyte. The following applies: read-out: Stabilty. An outline of the steps:
(§2)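 Hepatocytes from male ICR/CD-1 mice, male Sprague-Dawley rats, or mixed human donors. Parent compound measured after 30 min incubation and normalised to the time-zero concentration.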

Data set [4] in a line: Metabolic stability in ICR/CD-1 mouse hepatocytes assessed as parent compound remaining incubated for 30 mins by LC-MS/MS analysis. The following applies: read-out: Stabilty. Type of data set: ADME, cell-based, Hepatocyte. An outline of the steps:
as §2

A short description of data set [5]: Metabolic stability in Sprague-Dawley rat hepatocytes assessed as parent compound remaining incubated for 30 mins by LC-MS/MS analysis. In kind it is ADME, cell-based, Hepatocyte. The following applies: read-out: Stabilty. An outline of the steps:
as §2

For a further data set, the system named is Mus musculus. Put plainly: Antidiabetic activity in ICR mouse assessed as reduction in blood glucose level at 30 mg/kg, po administered as single dose followed by oral glucose challenge measured after 30 mins by glucose oxidase method. Type of data set: functional, organism-based. An outline of the steps: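 Overnight-fasted ICR mice given compound by oral gavage (vehicle distilled water) before a 2 g/kg oral glucose load. Tail-tip blood taken at 0, 30, 60 and 120 min; glucose measured by the glucose oxidase method. n = 10 per group, mean ± SEM.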

Converted amounts (≈) assume the structure as drawn. The source made the active and inactive calls. The rule behind the calls is not given here.

The results in this text go back to ChEMBL document CHEMBL4680154, “The optimization of xanthine derivatives leading to HBK001 hydrochloride as a potent dual ligand targeting DPP-IV and GPR119” (Eur J Med Chem, 2020).

For orientation: EC50 means the midpoint of the concentration-response curve. A word on the inhibition: it is the change of the read-out against control, counted positive when it falls. Usually IC50 stands for the concentration that gives 50% inhibition.

Regarding `CC#CCn1c(N2CCC[C@@H](N)C2)nc2c1c(=O)n(CCCN1CCC(c3ncc(-c4ccccc4)o3)CC1)c(=O)n2C`, the Activity in data set [1] worked out at 80%. Further, the EC50 in data set [2] turned out to be 830 nM. Further, the inhibition at 1 h, 10 µM at DPP8/9 came to 3.3%.

As for `CC#CCn1c(N2CCC[C@@H](N)C2)nc2c1c(=O)n(CCCN1CCN(c3ncc(OC)cn3)CC1)c(=O)n2C`, the Activity in data set [1] was determined as 79%. For the same molecule, the EC50 in data set [2] was found to be 2260 nM.

Consider `CC#CCn1c(N2CCC[C@@H](N)C2)nc2c1c(=O)n(CCCN1CCC(c3nc(-c4ccccc4)no3)CC1)c(=O)n2C`, for which the Activity in data set [1] came to 55%.

As to `CC#CCn1c(N2CCC[C@@H](N)C2)nc2c1c(=O)n(CCCN1CCC(c3nc(-c4ccccc4)c[nH]3)CC1)c(=O)n2C`, the midpoint of inhibition in the data set with Vero, the IC50, lay at 35.2 µg/mL (≈ 60.3 µM). Also, the results for the remaining at 0.5 h in data set [3], in data set [4] and in data set [5] were 84%, 69.4% and 21.7%, respectively. In addition, the Activity in data set [1] was determined as 65%. Moreover, the EC50 in data set [2] is 600 nM. The inhibition at 1 h, 10 µM at DPP8/9 was found to be 5.1%.

Turning to `CC#CCn1c(N2CCC[C@@H](N)C2)nc2c1c(=O)n(CCCN1CCC(c3cc(-c4ccccc4)on3)CC1)c(=O)n2C`, the Activity in data set [1] was determined as 49%. Also, the inhibition at 1 h, 10 µM on DPP8/9 came to 3.3%.

The molecule `CC#CCn1c(N2CCC[C@@H](N)C2)nc2c1c(=O)n(CCCN1CCC(n3cc(-c4ccccc4)nn3)CC1)c(=O)n2C` registered an IC50 with Vero of 25.9 µg/mL (≈ 44.3 µM). Further, the remaining at 0.5 h in data set [3] was 68.1%; in data set [4], 21%; in data set [5] it was 19.7%. Further, the Activity in data set [1] was determined as 47%. The inhibition at 1 h, 10 µM at DPP8/9 worked out at 0%.

In the case of `CC(C)c1noc(C2CCN(c3ncnc(Nc4ccc(S(C)(=O)=O)cc4F)c3[N+](=O)[O-])CC2)n1`, the Activity in data set [1] was 100%. For the same molecule, the EC50 in data set [2] was determined as 640 nM.

Turning to `CC#CCn1c(N2CCC[C@@H](N)C2)nc2c1c(=O)n(CCCN1CCN(c3nc(-c4ccccc4)ns3)CC1)c(=O)n2C`, the Activity in data set [1] turned out to be 81%. In addition, the EC50 in data set [2] was determined as 1930 nM. In addition, the inhibition at 1 h, 10 µM at DPP8/9 amounted to 1.6%.

As to `CC#CCn1c(N2CCC[C@@H](N)C2)nc2c1c(=O)n(CCCN1CCN(c3nc(-c4ccccc4)no3)CC1)c(=O)n2C`, in data set [1], the Activity stood at 58%. Besides, in the data set with Mus musculus, the outcome was Active.

Consider `CC#CCn1c(N2CCC[C@@H](N)C2)nc2c1c(=O)n(CCCN1CCN(c3ncc(CC)cn3)CC1)c(=O)n2C`, for which the Activity in data set [1] came to 85%. For the same molecule, the EC50 in data set [2] turned out to be 3990 nM.

For `CC#CCn1c(N2CCC[C@@H](N)C2)nc2c1c(=O)n(CCCN1CCC(c3nc(-c4ccccc4)cs3)CC1)c(=O)n2C`, the Activity in data set [1] is 83%. The EC50 in data set [2] came to 3130 nM. In addition, the inhibition at 1 h, 10 µM at DPP8/9 stood at 2.2%.
